Laboratory results published in publication PMC9896656 (Investigational new drugs, 2022).
Where two headings read alike, the source gives them in different places. Residues, ends and D or L forms follow the SMILES beside them. *: point of attachment. Cbz = O=C(OCc1ccccc1)*

What was measured:
[1] = Differential nuclear staining; type: cell-based, human; conditions: human, Hs-27 cells (non-cancerous reference) versus CEM cells
[2] = tested on: CEM; test: Differential nuclear staining; type: cell-based, human; conditions: CEM; concentration used for cell cycle analysis
[3] = Differential nuclear staining; type: cell-based; conditions: human, Hs-27 cells (non-cancerous reference) versus RAMOS cells
In short: (§1)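 Cells were seeded at 10,000/well in 96-well plates; adherent lines attached overnight. A 0.1–5 μM gradient was applied for 48 h, with 1% DMSO, 1 mM H2O2 and untreated wells. PI and Hoechst 33342 (5 μg/ml each) were added 2 h before reading at 37°C. Wells were imaged to separate dead from total nuclei. CC50 was obtained by linear interpolation of the dose-response. Selectivity index uses Hs-27 as the non-cancer reference.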

[4] = tested on: RAMOS; test: Differential nuclear staining; type: cell-based; conditions: Homo sapiens, Ramos, 48 h
In short: as §1

[5] = Differential nuclear staining; type: cell-based; conditions: human, Hs-27 cells (non-cancerous reference) versus HL-60 cells
In short: as §1

[6] = tested on: HL-60; test: Differential nuclear staining; type: cell-based; conditions: Homo sapiens, HL-60, 48 h
In short: as §1

[7] = Differential nuclear staining; type: cell-based; conditions: human
In short: as §1

[8] = tested on: MDA-MB-231; test: Differential nuclear staining; type: cell-based; conditions: Homo sapiens, MDA-MB-231, 48 h
In short: as §1

[9] = Differential nuclear staining; type: cell-based; conditions: human; for selectivity ratio at 48 h: Hs-27 cells (non-cancerous reference) versus MCF-10 A cells; for CC50 at 48 h: MCF-10 A cells (breast epithelial)
In short: as §1

[10] = Differential nuclear staining; type: cell-based; conditions: human, Hs-27 cells (non-cancerous reference) versus HT-29 cells
In short: as §1

[11] = tested on: HT-29; test: Differential nuclear staining; type: cell-based; conditions: Homo sapiens, HT-29, 48 h
In short: as §1

[12] = Differential nuclear staining; type: cell-based, human; conditions: human, Hs-27 cells (non-cancerous reference) versus COLO 205 cells
[13] = tested on: COLO 205; test: Differential nuclear staining; type: cell-based, human; conditions: for CC20: COLO 205, concentration used for cell cycle analysis; for CC50: Homo sapiens
[14] = Differential nuclear staining; type: cell-based; conditions: human, CCD-112-CoN cells (non-cancerous colon fibroblasts)
In short: as §1

[15] = Differential nuclear staining; type: cell-based; conditions: human, HS-27 cells (normal foreskin, non-cancer)
In short: as §1

[16] = Differential nuclear staining; type: cell-based; conditions: human, Hs-27 cells (non-cancerous reference) versus PANC-1 cells
In short: as §1

[17] = tested on: PANC-1; test: Differential nuclear staining; type: cell-based; conditions: Homo sapiens, PANC-1, 48 h
In short: as §1

[18] = Differential nuclear staining; type: cell-based; conditions: human, Hs-27 cells (non-cancerous reference) versus PC-3 cells
In short: as §1

[19] = tested on: PC-3; test: Differential nuclear staining; type: cell-based; conditions: Homo sapiens, PC-3, 48 h
In short: as §1

[20] = Differential nuclear staining; type: cell-based; conditions: human, Hs-27 cells (non-cancerous reference) versus U266 cells
In short: as §1

[21] = tested on: U266; test: Differential nuclear staining; type: cell-based; conditions: Homo sapiens, U-266, 48 h
In short: as §1

[22] = Differential nuclear staining; type: cell-based; conditions: human, Hs-27 cells (non-cancerous reference) versus RPMI-8226 cells
In short: as §1

[23] = tested on: RPMI-8226; test: Differential nuclear staining; type: cell-based; conditions: Homo sapiens, RPMI-8226, 48 h
In short: as §1

[24] = Differential nuclear staining; type: cell-based; conditions: human, Hs-27 cells (non-cancerous reference) versus MM1 S cells
In short: as §1

[25] = tested on: MM1 S; test: Differential nuclear staining; type: cell-based; conditions: Homo sapiens, MM1.S, 48 h
In short: as §1

[26] = Differential nuclear staining; type: cell-based; conditions: human, Hs-27 cells (non-cancerous reference) versus MM1 R cells
In short: as §1

[27] = tested on: MM1 R; test: Differential nuclear staining; type: cell-based; conditions: Homo sapiens, MM.1R, 48 h
In short: as §1

[28] = tested on: CEM cells; test: Annexin V-FITC/PI apoptosis/necrosis assay; type: cell-based, human; conditions: 24 h, 2x CC50, compared to DMSO solvent control
[29] = tested on: COLO 205 cells; test: Annexin V-FITC/PI apoptosis/necrosis assay; type: cell-based, human; conditions: COLO 205, 24 h, 2x CC50, compared to DMSO solvent control
[30] = tested on: CEM cells; test: Reactive oxygen species accumulation; type: cell-based, human; conditions: 6 h, compared with DMSO-treated cells
[31] = tested on: COLO 205 cells; test: Reactive oxygen species accumulation; type: cell-based, human; conditions: COLO 205, 6 h, compared with DMSO-treated cells
[32] = tested on: CEM cells; test: Mitochondrial membrane potential; type: cell-based, human; conditions: 6 h, CC50 and twice the CC50, vs untreated and DMSO
[33] = tested on: COLO 205 cells; test: Mitochondrial membrane potential; type: cell-based, human; conditions: COLO 205, 6 h, CC50 and twice the CC50, vs untreated and DMSO
[34] = tested on: caspase-3/7 in CEM cells; test: Caspase-3/7 activation; type: cell-based, human; conditions: 7.5 h, CC50 and twice the CC50, vs vehicle control (1% DMSO)
[35] = tested on: caspase-3/7 in COLO 205 cells; test: Caspase-3/7 activation; type: cell-based, human; conditions: COLO 205, 7.5 h, CC50 and twice the CC50, vs vehicle control (1% DMSO)
[36] = tested on: CEM cells; test: Cell cycle profile analysis; type: cell-based, human; conditions: CC20, 72 h
[37] = tested on: COLO 205 cells; test: Cell cycle profile analysis; type: cell-based, human; conditions: COLO 205, CC20, 72 h
[38] = tested on: poly-ubiquitinated proteins in COLO 205 cells; test: Western blot of poly-ubiquitinated proteins; type: cell-based, human; conditions: COLO 205, 8 h, 2X CC50
In short: (§2)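 3,000,000 cells per T-25 flask in 10 ml RPMI were treated 8 h at twice the CC50, with MG-132 and 0.3% PEG-400 vehicle controls. Cells were PBS-washed and lysed by boiling 15 min in 2x Laemmli buffer. 100 μg protein was run on 7% SDS-PAGE and transferred to PVDF. Blots were blocked overnight in 5% milk, then probed with mouse anti-ubiquitin (1 h) and HRP anti-mouse (1:10,000, 1 h). ECL imaging and densitometry followed.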

[39] = tested on: poly-ubiquitinated proteins in CEM cells; test: Western blot of poly-ubiquitinated proteins; type: cell-based, human; conditions: 8 h, in comparison to COLO 205
In short: as §2

[40] = tested on: CEM and COLO 205 cells; conditions: 1 mM positive control, 24 h; cell line not stated
[41] = COLO 205, 24 h, read-out: 24 h CC50

O=C1C(=Cc2ccc(F)c(F)c2)CN(C(=O)C(Cl)Cl)CC1=Cc1ccc(F)c(F)c1 [compound 2608, 1-dichloroacetyl – 3,5-bis(3,4-difluorobenzylidene)-4-piperidone]
selectivity ratio at 48 h [1]: 22.8
CC20 [2]: 0.0397 µM
selectivity ratio at 48 h [3]: 4.79
CC50 [4]: 0.095 µM
selectivity ratio at 48 h [5]: 7.11
CC50 [6]: 0.064 µM
selectivity ratio at 48 h [7]: 9.68
CC50 [8]: 0.047 µM
selectivity ratio at 48 h [9]: 2.6
CC50 at 48 h [9]: 0.175 µM
selectivity ratio at 48 h [10]: 2.8
CC50 [11]: 0.162 µM
selectivity ratio at 48 h [12]: 1.07
CC20 [13]: 0.7616 µM
CC50 [13, 41]: 1.9 µM
CC50 ([13]; COLO 205, 48 h): 0.424 µM
CC50 at 48 h [14]: 0.12 µM
CC50 at 48 h [15]: 0.455 µM
selectivity ratio at 48 h [16]: 0.4
CC50 [17]: 1.13 µM
selectivity ratio at 48 h [18]: 1.51
CC50 [19]: 0.301 µM
selectivity ratio at 48 h [20]: 31.6
CC50 [21]: 0.0144 µM
selectivity ratio at 48 h [22]: 11.5
CC50 [23]: 0.0397 µM
selectivity ratio at 48 h [24]: 25.1
CC50 [25]: 0.0181 µM
selectivity ratio at 48 h [26]: 28.4
CC50 [27]: 0.016 µM
PS externalization (Annexin V-FITC positive cells) [28]: significant PS externalization
PS externalization (Annexin V-FITC positive cells) [29]: significant PS externalization
ROS accumulation [30]: Significant ROS
ROS accumulation [31]: Significant ROS
mitochondrial depolarization [32]: significant mitochondrial depolarization
mitochondrial depolarization [33]: significant mitochondrial depolarization
caspase-3/7 activation [34]: significant caspase-3/7 activation
caspase-3/7 activation [35]: significant caspase-3/7 activation
DNA fragmentation (sub G0/G1) [36]: induced DNA fragmentation
DNA fragmentation (sub G0/G1) [37]: but not in COLO 205
cell cycle profile [37]: did not alter the cell cycle profile
accumulation of high molecular weight poly-ubiquitinated proteins (densitometry) [38]: 0.40 fold increase

O=C1C(=Cc2ccc(Cl)c(Cl)c2)CN(C(=O)C(Cl)Cl)CC1=Cc1ccc(Cl)c(Cl)c1 [compound 2610, 1-dichloroacetyl-3,5-bis(3,4-dichlorobenzylidene)-4-piperidone]
selectivity ratio at 48 h [1]: 6.66
CC20 [2]: 0.0372 µM
selectivity ratio at 48 h [3]: 5.55
CC50 [4]: 0.036 µM
selectivity ratio at 48 h [5]: 8.33
CC50 [6]: 0.024 µM
selectivity ratio at 48 h [7]: 1.65
CC50 [8]: 0.121 µM
selectivity ratio at 48 h [9]: 1.66
CC50 at 48 h [9]: 0.12 µM
selectivity ratio at 48 h [10]: 5.55
CC50 [11]: 0.036 µM
selectivity ratio at 48 h [12]: 0.12
CC20 [13]: 1.5164 µM
CC50 [13, 41]: 3.79 µM
CC50 ([13]; COLO 205, 48 h): 1.66 µM
CC50 at 48 h [14]: 0.176 µM
CC50 at 48 h [15]: 0.2 µM
selectivity ratio at 48 h [16]: 0.48
CC50 [17]: 0.414 µM
selectivity ratio at 48 h [18]: 0.44
CC50 [19]: 0.446 µM
selectivity ratio at 48 h [20]: 0.26
CC50 [21]: 0.762 µM
selectivity ratio at 48 h [22]: 0.599
CC50 [23]: 0.334 µM
selectivity ratio at 48 h [24]: 7.66
CC50 [25]: 0.0261 µM
selectivity ratio at 48 h [26]: 22.2
CC50 [27]: 0.009 µM
PS externalization (Annexin V-FITC positive cells) [28]: significant PS externalization
PS externalization (Annexin V-FITC positive cells) [29]: significant PS externalization
ROS accumulation [30]: Significant ROS
ROS accumulation [31]: Significant ROS
mitochondrial depolarization [32]: significant mitochondrial depolarization
mitochondrial depolarization [33]: significant mitochondrial depolarization
caspase-3/7 activation [34]: significant caspase-3/7 activation
caspase-3/7 activation [35]: significant caspase-3/7 activation
DNA fragmentation (sub G0/G1) [36]: caused DNA fragmentation on both cell lines
DNA fragmentation (sub G0/G1) [37]: caused DNA fragmentation on both cell lines
cell cycle profile [37]: did not alter the cell cycle profile
accumulation of high molecular weight poly-ubiquitinated proteins (densitometry) [38]: 1.41 fold increase

CC(C)C[C@@H](C=O)NC(=O)[C@H](CC(C)C)NC(=O)[C@H](CC(C)C)NC(=O)OCc1ccccc1 [MG132, reference compound] (Cbz-Leu-Leu-Leu-aldehyde)
proteasome inhibition (poly-ubiquitinated proteins, in words) [39]: slight proteasome inhibition
accumulation of high molecular weight poly-ubiquitinated proteins (densitometry) [38]: 1 fold increase

OO [H20_2, hydrogen peroxide]
percentage of PS externalization [40]: 39%
